Reference: ChEMBL document CHEMBL4145598, “Discovery and Development of 8-Substituted Cycloberberine Derivatives as Novel Antibacterial Agents against MRSA” (ACS Med Chem Lett, 2018)

Assays:
Format in all cases: functional
Staphylococcus aureus [1] = test: Antimicrobial activity against methicillin-sensitive Staphylococcus aureus ATCC 29213 after 18 hrs by agar dilution assay; settings: ATCC 29213, 18 h
Staphylococcus aureus [2] = test: Antimicrobial activity against methicillin-sensitive Staphylococcus aureus isolate 15 after 18 hrs by agar dilution assay; settings: isolate 15, 18 h
Staphylococcus aureus [3] = test: Antimicrobial activity against methicillin-sensitive Staphylococcus aureus isolate 13-17 after 18 hrs by agar dilution assay; settings: isolate 13-17, 18 h
Staphylococcus aureus [4] = test: Antimicrobial activity against methicillin-sensitive Staphylococcus aureus isolate 13-19 after 18 hrs by agar dilution assay; settings: isolate 13-19, 18 h
Staphylococcus aureus [5] = test: Antimicrobial activity against methicillin-sensitive Staphylococcus aureus isolate 13-20 after 18 hrs by agar dilution assay; settings: isolate 13-20, 18 h
Staphylococcus aureus [6] = test: Antimicrobial activity against methicillin-sensitive Staphylococcus aureus isolate 13-21 after 18 hrs by agar dilution assay; settings: isolate 13-21, 18 h
[7] = test system: Staphylococcus epidermidis; test: Antimicrobial activity against methicillin-sensitive Staphylococcus epidermidis ATCC 12228 after 18 hrs by agar dilution assay; settings: ATCC 12228, 18 h
[8] = test system: Staphylococcus epidermidis; test: Antimicrobial activity against methicillin-sensitive Staphylococcus epidermidis isolate 13-1 after 18 hrs by agar dilution assay; settings: isolate 13-1, 18 h
[9] = test system: Staphylococcus saprophyticus; test: Antimicrobial activity against Staphylococcus saprophyticus ATCC 15305 after 18 hrs by agar dilution assay; settings: ATCC 15305, 18 h
Staphylococcus hominis = test: Antimicrobial activity against Staphylococcus hominis ATCC 35982 after 18 hrs by agar dilution assay; settings: ATCC 35982, 18 h
Staphylococcus aureus [10] = test: Antimicrobial activity against methicillin-resistant Staphylococcus aureus ATCC 33591 after 18 hrs by agar dilution assay; settings: ATCC 33591, 18 h
How it was run: (§1)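 Drug-resistant S. aureus (MRSA/VISA) panel. It includes ATCC reference strains and clinical isolates from patients in Chinese hospitals. MIC was determined by standard methods and reported in μg/mL, with levofloxacin as the reference drug.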

Staphylococcus aureus [11] = test: Antimicrobial activity against methicillin-resistant Staphylococcus aureus isolate 13-18 after 18 hrs by agar dilution assay; settings: isolate 13-18, 18 h; how it was run: as §1
Staphylococcus aureus [12] = test: Antimicrobial activity against methicillin-resistant Staphylococcus aureus isolate 13-23 after 18 hrs by agar dilution assay; settings: isolate 13-23, 18 h; how it was run: as §1
Staphylococcus aureus [13] = test: Antimicrobial activity against methicillin-resistant Staphylococcus aureus isolate 12-3 after 18 hrs by agar dilution assay; settings: isolate 12-3, 18 h; how it was run: as §1
Staphylococcus aureus [14] = test: Antimicrobial activity against methicillin-resistant Staphylococcus aureus isolate 12-8 after 18 hrs by agar dilution assay; settings: isolate 12-8, 18 h; how it was run: as §1
Staphylococcus aureus [15] = test: Antimicrobial activity against methicillin-resistant Staphylococcus aureus isolate 12-13 after 18 hrs by agar dilution assay; settings: isolate 12-13, 18 h; how it was run: as §1
Staphylococcus aureus [16] = test: Antimicrobial activity against methicillin-resistant Staphylococcus aureus isolate 12-16 after 18 hrs by agar dilution assay; settings: isolate 12-16, 18 h; how it was run: as §1
Staphylococcus aureus [17] = test: Antimicrobial activity against methicillin-resistant Staphylococcus aureus ATCC-BAA-1708 after 18 hrs by agar dilution assay; settings: ATCC-BAA-1708, 18 h; how it was run: as §1
Staphylococcus aureus [18] = test: Antimicrobial activity against vancomycin-intermediate Staphylococcus aureus ATCC 700698 after 18 hrs by agar dilution assay; settings: ATCC 700698, 18 h
How it was run: (§2)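 MICs in μg/mL against drug-resistant S. aureus (MRSA/VISA) by standard methods, with levofloxacin as the reference drug. ATCC strains were used.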

Staphylococcus aureus [19] = test: Antimicrobial activity against vancomycin-intermediate Staphylococcus aureus ATCC 700699 after 18 hrs by agar dilution assay; settings: ATCC 700699, 18 h; how it was run: as §2

Compound: COc1ccc2c(c[n+]3c4c2ccc2c5c(cc(c24)CC3)OCO5)c1OCC(=O)C(C)(C)C.[Br-]
- MIC (Staphylococcus aureus [1]): 32 µg/mL
- MIC (Staphylococcus aureus [2]): 64 µg/mL
- MIC (Staphylococcus aureus [3]): 32 µg/mL
- MIC (Staphylococcus aureus [4]): 32 µg/mL
- MIC (Staphylococcus aureus [5]): 32 µg/mL
- MIC (Staphylococcus aureus [6]): 32 µg/mL
- MIC [7]: 32 µg/mL
- MIC [8]: 32 µg/mL
- MIC [9]: 32 µg/mL
- MIC (Staphylococcus hominis): 16 µg/mL
- MIC (Staphylococcus aureus [10]): 32 µg/mL
- MIC (Staphylococcus aureus [11]): 32 µg/mL
- MIC (Staphylococcus aureus [12]): 32 µg/mL
- MIC (Staphylococcus aureus [13]): 32 µg/mL
- MIC (Staphylococcus aureus [14]): 64 µg/mL
- MIC (Staphylococcus aureus [15]): 32 µg/mL
- MIC (Staphylococcus aureus [16]): 32 µg/mL
- MIC (Staphylococcus aureus [17]): 32 µg/mL
- MIC (Staphylococcus aureus [18]): > 64 µg/mL
- MIC (Staphylococcus aureus [19]): > 64 µg/mL

Compound: COc1ccc2c(c[n+]3c4c2ccc2c5c(cc(c24)CC3)OCO5)c1NC(=O)CC1CCCC1.[Cl-]
- MIC (Staphylococcus aureus [1]): 8 µg/mL
- MIC (Staphylococcus aureus [2]): 8 µg/mL
- MIC (Staphylococcus aureus [3]): 8 µg/mL
- MIC (Staphylococcus aureus [4]): 8 µg/mL
- MIC (Staphylococcus aureus [5]): 8 µg/mL
- MIC (Staphylococcus aureus [6]): 8 µg/mL
- MIC [7]: 8 µg/mL
- MIC [8]: 8 µg/mL
- MIC [9]: 32 µg/mL
- MIC (Staphylococcus hominis): 8 µg/mL
- MIC (Staphylococcus aureus [10]): 8 µg/mL
- MIC (Staphylococcus aureus [11]): 8 µg/mL
- MIC (Staphylococcus aureus [12]): 8 µg/mL
- MIC (Staphylococcus aureus [13]): 8 µg/mL
- MIC (Staphylococcus aureus [14]): 8 µg/mL
- MIC (Staphylococcus aureus [15]): 16 µg/mL
- MIC (Staphylococcus aureus [16]): 8 µg/mL
- MIC (Staphylococcus aureus [17]): 4 µg/mL
- MIC (Staphylococcus aureus [18]): 64 µg/mL
- MIC (Staphylococcus aureus [19]): 4 µg/mL

Compound: COc1ccc2c(c[n+]3c4c2ccc2c5c(cc(c24)CC3)OCO5)c1NCc1ccco1.[Cl-]
- MIC (Staphylococcus aureus [1]): 32 µg/mL
- MIC (Staphylococcus aureus [2]): 32 µg/mL
- MIC (Staphylococcus aureus [3]): 32 µg/mL
- MIC (Staphylococcus aureus [4]): 16 µg/mL
- MIC (Staphylococcus aureus [5]): 32 µg/mL
- MIC (Staphylococcus aureus [6]): 32 µg/mL
- MIC [7]: 32 µg/mL
- MIC [8]: 64 µg/mL
- MIC [9]: 32 µg/mL
- MIC (Staphylococcus hominis): 32 µg/mL
- MIC (Staphylococcus aureus [10]): 64 µg/mL
- MIC (Staphylococcus aureus [11]): 64 µg/mL
- MIC (Staphylococcus aureus [12]): 64 µg/mL
- MIC (Staphylococcus aureus [13]): 32 µg/mL
- MIC (Staphylococcus aureus [14]): 64 µg/mL
- MIC (Staphylococcus aureus [15]): 32 µg/mL
- MIC (Staphylococcus aureus [16]): 64 µg/mL
- MIC (Staphylococcus aureus [17]): > 64 µg/mL
- MIC (Staphylococcus aureus [18]): > 64 µg/mL
- MIC (Staphylococcus aureus [19]): > 64 µg/mL

Compound: COc1ccc2c(c[n+]3c4c2ccc2c5c(cc(c24)CC3)OCO5)c1OCC(=O)c1ccc(C)cc1.[Br-]
- MIC (Staphylococcus aureus [1]): 4 µg/mL
- MIC (Staphylococcus aureus [2]): 8 µg/mL
- MIC (Staphylococcus aureus [3]): 4 µg/mL
- MIC (Staphylococcus aureus [4]): 4 µg/mL
- MIC (Staphylococcus aureus [5]): 8 µg/mL
- MIC (Staphylococcus aureus [6]): 4 µg/mL
- MIC [7]: 2 µg/mL
- MIC [8]: 8 µg/mL
- MIC [9]: 4 µg/mL
- MIC (Staphylococcus hominis): 4 µg/mL
- MIC (Staphylococcus aureus [10]): 4 µg/mL
- MIC (Staphylococcus aureus [11]): 4 µg/mL
- MIC (Staphylococcus aureus [12]): 4 µg/mL
- MIC (Staphylococcus aureus [13]): 4 µg/mL
- MIC (Staphylococcus aureus [14]): 8 µg/mL
- MIC (Staphylococcus aureus [15]): 4 µg/mL
- MIC (Staphylococcus aureus [16]): 4 µg/mL
- MIC (Staphylococcus aureus [17]): 8 µg/mL
- MIC (Staphylococcus aureus [18]): > 64 µg/mL
- MIC (Staphylococcus aureus [19]): > 64 µg/mL

Compound: COc1cccc(C(=O)COc2c(OC)ccc3c2c[n+]2c4c3ccc3c5c(cc(c34)CC2)OCO5)c1.[Br-]
- MIC (Staphylococcus aureus [1]): 16 µg/mL
- MIC (Staphylococcus aureus [2]): 32 µg/mL
- MIC (Staphylococcus aureus [3]): 4 µg/mL
- MIC (Staphylococcus aureus [4]): 4 µg/mL
- MIC (Staphylococcus aureus [5]): 8 µg/mL
- MIC (Staphylococcus aureus [6]): 16 µg/mL
- MIC [7]: 16 µg/mL
- MIC [8]: 8 µg/mL
- MIC [9]: 8 µg/mL
- MIC (Staphylococcus hominis): 64 µg/mL
- MIC (Staphylococcus aureus [10]): 4 µg/mL
- MIC (Staphylococcus aureus [11]): 4 µg/mL
- MIC (Staphylococcus aureus [12]): 16 µg/mL
- MIC (Staphylococcus aureus [13]): 16 µg/mL
- MIC (Staphylococcus aureus [14]): 16 µg/mL
- MIC (Staphylococcus aureus [15]): 8 µg/mL
- MIC (Staphylococcus aureus [16]): 8 µg/mL
- MIC (Staphylococcus aureus [17]): 64 µg/mL
- MIC (Staphylococcus aureus [18]): > 64 µg/mL
- MIC (Staphylococcus aureus [19]): > 64 µg/mL

Compound: COc1ccc2c(c[n+]3c4c2ccc2c5c(cc(c24)CC3)OCO5)c1NC(=O)c1c(C)noc1C.[Cl-]
- MIC (Staphylococcus aureus [1]): > 64 µg/mL
- MIC (Staphylococcus aureus [2]): > 64 µg/mL
- MIC (Staphylococcus aureus [3]): > 64 µg/mL
- MIC (Staphylococcus aureus [4]): > 64 µg/mL
- MIC (Staphylococcus aureus [5]): > 64 µg/mL
- MIC (Staphylococcus aureus [6]): > 64 µg/mL
- MIC [7]: > 64 µg/mL
- MIC [8]: > 64 µg/mL
- MIC [9]: > 64 µg/mL
- MIC (Staphylococcus hominis): > 64 µg/mL
- MIC (Staphylococcus aureus [10]): > 64 µg/mL
- MIC (Staphylococcus aureus [11]): > 64 µg/mL
- MIC (Staphylococcus aureus [12]): > 64 µg/mL
- MIC (Staphylococcus aureus [13]): > 64 µg/mL
- MIC (Staphylococcus aureus [14]): > 64 µg/mL
- MIC (Staphylococcus aureus [15]): > 64 µg/mL
- MIC (Staphylococcus aureus [16]): > 64 µg/mL
- MIC (Staphylococcus aureus [17]): > 64 µg/mL
- MIC (Staphylococcus aureus [18]): > 64 µg/mL
- MIC (Staphylococcus aureus [19]): > 64 µg/mL

Compound: COc1ccc2c(c[n+]3c4c2ccc2c5c(cc(c24)CC3)OCO5)c1NC(=O)c1cc(C)n(C)n1.[Cl-]
- MIC (Staphylococcus aureus [1]): 16 µg/mL
- MIC (Staphylococcus aureus [2]): 16 µg/mL
- MIC (Staphylococcus aureus [3]): 16 µg/mL
- MIC (Staphylococcus aureus [4]): 8 µg/mL
- MIC (Staphylococcus aureus [5]): 8 µg/mL
- MIC (Staphylococcus aureus [6]): 16 µg/mL
- MIC [7]: 32 µg/mL
- MIC [8]: > 64 µg/mL
- MIC [9]: > 64 µg/mL
- MIC (Staphylococcus hominis): > 64 µg/mL
- MIC (Staphylococcus aureus [10]): 64 µg/mL
- MIC (Staphylococcus aureus [11]): 32 µg/mL
- MIC (Staphylococcus aureus [12]): 8 µg/mL
- MIC (Staphylococcus aureus [13]): 32 µg/mL
- MIC (Staphylococcus aureus [14]): 32 µg/mL
- MIC (Staphylococcus aureus [15]): 16 µg/mL
- MIC (Staphylococcus aureus [16]): 16 µg/mL
- MIC (Staphylococcus aureus [17]): 16 µg/mL
- MIC (Staphylococcus aureus [18]): > 64 µg/mL
- MIC (Staphylococcus aureus [19]): 4 µg/mL
